Positions count from the first letter of the chain named.
Key:
IDE E341A = target: T1, IDE E341A (Homo sapiens, UniProt P14735, E341A); experiment: Hydrolysis of dual labelled Aβ16–23 by the E341A exosite mutant; format: biochemical
T1 sequence (P14735 1-1019 E341A): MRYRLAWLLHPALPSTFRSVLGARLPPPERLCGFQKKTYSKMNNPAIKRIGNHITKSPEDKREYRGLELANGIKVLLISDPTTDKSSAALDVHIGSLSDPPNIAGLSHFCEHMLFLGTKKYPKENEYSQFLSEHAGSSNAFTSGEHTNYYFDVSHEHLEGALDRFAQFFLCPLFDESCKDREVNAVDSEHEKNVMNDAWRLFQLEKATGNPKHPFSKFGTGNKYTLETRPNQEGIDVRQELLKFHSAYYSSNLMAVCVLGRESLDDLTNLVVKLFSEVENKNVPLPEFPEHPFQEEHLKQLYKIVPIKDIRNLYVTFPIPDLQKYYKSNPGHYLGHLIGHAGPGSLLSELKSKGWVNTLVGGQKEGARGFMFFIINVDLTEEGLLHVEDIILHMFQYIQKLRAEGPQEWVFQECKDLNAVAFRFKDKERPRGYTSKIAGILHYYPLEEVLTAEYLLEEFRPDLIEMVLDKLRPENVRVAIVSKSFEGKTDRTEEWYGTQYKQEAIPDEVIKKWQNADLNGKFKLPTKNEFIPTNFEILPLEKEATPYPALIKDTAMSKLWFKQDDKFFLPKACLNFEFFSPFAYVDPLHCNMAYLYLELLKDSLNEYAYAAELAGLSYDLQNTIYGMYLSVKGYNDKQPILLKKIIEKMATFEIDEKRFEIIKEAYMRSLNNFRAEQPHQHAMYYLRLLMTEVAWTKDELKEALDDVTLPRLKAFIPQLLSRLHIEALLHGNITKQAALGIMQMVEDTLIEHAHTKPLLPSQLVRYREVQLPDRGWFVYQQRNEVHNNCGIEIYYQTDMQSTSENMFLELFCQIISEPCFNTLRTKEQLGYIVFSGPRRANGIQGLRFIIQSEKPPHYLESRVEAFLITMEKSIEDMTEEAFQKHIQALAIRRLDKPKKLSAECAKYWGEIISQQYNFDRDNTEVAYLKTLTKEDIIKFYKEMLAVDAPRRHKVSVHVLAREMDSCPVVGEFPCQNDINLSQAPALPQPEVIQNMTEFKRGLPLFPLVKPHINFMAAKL

Cell permeability = format: in vitro ADME
[1] = target: T2, Human recombinant IDE (IDEwt) (Homo sapiens, UniProt P14735); format: biochemical; settings: for activity on Aβ16–23 hydrolysis (in words): IDEwt
T2 sequence (P14735 1-1019): T1 sequence (P14735 1-1019 E341A) with A341E

hepatocytes = experiment: Repression of PEPCK by insulin on hepatocytes; format: cell-based
hIDE = target: T3, hIDE (Homo sapiens, UniProt P14735); experiment: Hydrolysis of unlabelled native insulin by hIDE; format: biochemical; settings: at 100µM
T3 sequence (P14735 1-1019): T1 sequence (P14735 1-1019 E341A) with A341E

Cell medium stability = format: in vitro ADME
[2] = test system: SH-SY5Y neuroblastoma cells (APPswe, APPwt); experiment: Cellular assay in the amyloid pathway; format: cell-based, human
How it was run: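 SH-SY5Y cells stably expressing human APP751 Swedish or […], grown in DMEM/10% FCS at 37 °C, 5% CO2. Treated 24 h after seeding with vehicle or test compound (10 mM DMSO stock). Medium cleared at 1000 × g and assayed by ELISA: Aβ1–40 diluted 1:10, Aβ1–42 undiluted. Duplicates from three experiments, normalised to untreated cells. RIPA lysates immunoblotted: 12 µg Bis-Tris gel; CTFs 30 µg Tris-Tricine gel.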

β-pancreatic cells = experiment: Insulin secretion by β-pancreatic cells; format: cell-based
[3] = LogD7.4, PBS/octanol partition from a DMSO stock solution; format: physicochemical; settings: compared with 5
[4] = Solubility in PBS from a DMSO stock solution; format: physicochemical
[5] = 0.1 or 10 µM, 24 h and 48 h, APPswe and APPwt SY5Y

With COC(=O)[C@H](Cc1c[nH]cn1)NC(=O)CN(CC(=O)O)Cc1ccccc1 [Compound 1, (S)-2-[2-(Benzyl-carboxymethyl-amino)-acetylamino]-3-(1H-imidazol-4-yl)-propionic acid methyl ester] the behaviour as inhibitor (IDE E341A) was “full inhibitor”.

With CNC(=O)[C@H](Cc1c[nH]cn1)NC(=O)CN(CCCc1ccccc1)CC(=O)O [Compound 5, ((((S)-2-(1H-Imidazol-4-yl)-1-methylcarbamoyl-ethylcarbamoyl)-methyl)-(3-phenylpropyl)-amino)-acetic acid] the “crossing of cell membranes (in words)” value (Cell permeability) was “does not cross easily cell membranes”.

In the case of COC(=O)[C@H](Cc1ccccc1)NC(=O)CN(CC(=O)O)Cc1ccccc1 [Compound 6, (S)-2-(2-(Benzyl-carboxymethyl-amino)-acetylamino)-3-phenyl-propionic acid methyl ester], the “activity on Aβ16–23 hydrolysis (in words)” value [1] was “completely abolish activity”.

With COC(=O)[C@H](Cc1c[nH]cn1)NC(=O)CN(CC(=O)O)C(=O)c1ccccc1 [Compound 7, (S)-2-(2-(Benzoyl-carboxymethyl-amino)-acetylamino)-3-(1H-imidazol-4-yl)-propionic acid methyl ester] the “activity on Aβ16–23 hydrolysis (in words)” value [1] was “completely abolish activity”.

With CNC(=O)[C@H](Cc1c[nH]cn1)NC(=O)CN(CCCc1ccccc1)CC(=O)OC [Compound 8, ((((S)-2-(1H-Imidazol-4-yl)-1-methylcarbamoyl-ethyl-carbamoyl)-methyl)-(3-phenylpropyl)-amino)-acetic acid methyl ester] the “repression of PEPCK by insulin on hepatocytes” value (hepatocytes) was “nor modify”, the “residual activation of insulin hydrolysis” value (hIDE) was 50 % of 5 activity and the half-life (Cell medium stability) was 11.3 h. For the same compound, the “effect on APP holoproteins and on CTFs” value [2] was “No effect”, the “extracellular levels of Aβ1–40” value [2, 5] was “dose-dependent increase” and the “extracellular levels of Aβ1–42” value [2, 5] was “dose-dependent increase”. For the same compound, the “level of insulin secreted by β-pancreatic cells” value (β-pancreatic cells) was “did neither affect”, the “logD7.4 (in words)” value [3] was “higher” and the “solubility (in words)” value [4] was “good solubility”.

With O=C(O)CN(CCN(CC(=O)O)CC(=O)O)CC(=O)O [EDTA, reference compound] the “inhibition by reference inhibitor” value ([1]; at 2 mM) was 100%.
